ChEMBL document CHEMBL1124223, “1-Substituted 7-[3-[(ethylamino)methyl]-1-pyrrolidinyl]-6,8- difluoro-1,4-dihydro-4-oxo-3-quinolinecarboxylic acids. New quantitative structure-activity relationships at N1 for the quinolone antibacterials” (1988)
Converted amounts (≈) assume the structure as drawn.

Columns and labels:
[1] = test system: Mus musculus; test: In vivo activity against Streptococcus pyogenes (sc); assay type: functional; conditions: read-out: PD50
Procedure, shortened: (§1)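 Median protective dose (PD50, mg/kg) measured in acute, lethal, systemic infections in female Charles River CD-1 mice. A single dose of compound was given at the time of bacterial challenge. Aqueous stock solutions were made with 0.1 N sodium or potassium hydroxide.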

[2] = test system: Staphylococcus aureus; test: Minimum inhibitory concentration against Staphylococcus aureus (H-228).; assay type: functional
Procedure, shortened: (§2)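 MICs were determined by standard microtitration against a panel of 11 bacterial strains. Aqueous stock solutions were prepared with 0.1 N sodium or potassium hydroxide.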

[3] = test system: Mus musculus; test: In vivo activity against Pseudomonas aeruginosa (po); assay type: functional; conditions: read-out: PD50; procedure, shortened: as §1
[4] = test system: Mus musculus; test: In vivo activity against Streptococcus pneumoniae (po); assay type: functional; conditions: read-out: PD50; procedure, shortened: as §1
[5] = test system: Streptococcus pneumoniae; test: Minimum inhibitory concentration against Streptococcus pneumoniae (SV-1).; assay type: functional; procedure, shortened: as §2
[6] = test system: Staphylococcus aureus; test: Minimum inhibitory concentration against Staphylococcus aureus (UC76).; assay type: functional; procedure, shortened: as §2
[7] = target: DNA gyrase (Escherichia coli) (UniProt P0AES6+P0AES4); test: Concentration required for 50% inhibition of gyrase.; assay type: protein-complex assay
Procedure, shortened: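 DNA gyrase inhibition: the drug concentration (µg/mL) giving 50% inhibition (I50) was recorded, along with the lowest concentration inducing gyrase-mediated DNA cleavage. Data come from duplicate experiments with ±50% reproducibility.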

[8] = test system: Enterobacter; test: Minimum inhibitory concentration against gram-negative enterobacteriaceae.; assay type: functional
Procedure, shortened: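 This value is the geometric mean of microtitration MICs for the Gram-negative Enterobacteriaceae strains in the 11-organism panel. Aqueous stocks were prepared in 0.1 N sodium or potassium hydroxide.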

[9] = test system: Mus musculus; test: In vivo activity against Streptococcus pyogenes (po); assay type: functional; conditions: read-out: PD50; procedure, shortened: as §1
[10] = test system: Escherichia coli; test: Minimum inhibitory concentration against Escherichia coli (vogel); assay type: functional; procedure, shortened: as §2
[11] = test system: Klebsiella pneumoniae; test: Minimum inhibitory concentration against Klebsiella pneumoniae (MGH-2); assay type: functional; procedure, shortened: as §2
[12] = test system: Escherichia coli; test: Minimum inhibitory concentration against Escherichia coli (H560); assay type: functional; procedure, shortened: as §2
[13] = test system: Streptococcus pyogenes; test: Minimum inhibitory concentration against Streptococcus pyogenes (C203).; assay type: functional; procedure, shortened: as §2
[14] = test system: Providencia rettgeri; test: Minimum inhibitory concentration against Providencia rettgeri. (M1771); assay type: functional; procedure, shortened: as §2
[15] = test system: Mus musculus; test: In vivo activity against Streptococcus pneumoniae (sc); assay type: functional; conditions: read-out: PD50; procedure, shortened: as §1
[16] = test system: Enterococcus faecalis; test: Minimum inhibitory concentration against Streptococcus faecalis (MGH-2).; assay type: functional; procedure, shortened: as §2
[17] = test system: Pseudomonas aeruginosa; test: Minimum inhibitory concentration against Pseudomonas aeruginosa. (UI-18); assay type: functional; procedure, shortened: as §2
[18] = test system: Mus musculus; test: In vivo activity against Escherichia coli (po); assay type: functional; conditions: read-out: PD50; procedure, shortened: as §1
[19] = test system: Enterobacter cloacae; test: Minimum inhibitory concentration against Enterobacter cloacae. (MA2446).; assay type: functional
[20] = test system: Mus musculus; test: In vivo activity against Pseudomonas aeruginosa (sc); assay type: functional; conditions: read-out: PD50; procedure, shortened: as §1
[21] = test system: Mus musculus; test: In vivo activity against Escherichia coli (sc); assay type: functional; conditions: read-out: PD50; procedure, shortened: as §1

| SMILES | MIC [2] [µg/mL] | MIC [5] [µg/mL] | MIC [6] [µg/mL] | IC50 [7] [µg/mL] | MIC [8] [µg/mL] | MIC [10] [µg/mL] | MIC [11] [µg/mL] | MIC [12] [µg/mL] | MIC [13] [µg/mL] | MIC [14] [µg/mL] | MIC [16] [µg/mL] | MIC [17] [µg/mL] | MIC [19] [µg/mL] | other results |
| --- | --- | --- | --- | --- | --- | --- | --- | --- | --- | --- | --- | --- | --- | --- |
| CCNCC1CCN(c2c(F)cc3c(=O)c(C(=O)O)cn(C4CC4)c3c2F)C1 (stereo unspecified) [PD-117558] | 0.05 (≈ 0.128 µM) | 0.025 (≈ 0.0639 µM) | 0.006 (≈ 0.0153 µM) | 1.4 (≈ 3.58 µM) | 0.06 (≈ 0.153 µM) | 0.05 (≈ 0.128 µM) | 0.05 (≈ 0.128 µM) | 0.013 (≈ 0.0332 µM) | 0.025 (≈ 0.0639 µM) | 0.2 (≈ 0.511 µM) | 0.025 (≈ 0.0639 µM) | 0.4 (≈ 1.02 µM) | 0.1 (≈ 0.255 µM) | ED50 [1]: 0.5 mg/kg; ED50 [3]: 40 mg/kg; ED50 [4]: 3 mg/kg; ED50 [9]: 2 mg/kg; ED50 [15]: 2 mg/kg; ED50 [18]: 4 mg/kg; ED50 [20]: 13 mg/kg; ED50 [21]: 1 mg/kg |
| CCNCC1CCN(c2c(F)cc3c(=O)c(C(=O)O)cn(C4(C)CC4)c3c2F)C1 (stereo unspecified) | 0.4 (≈ 0.987 µM) | 0.8 (≈ 1.97 µM) | 0.1 (≈ 0.247 µM) | 6.3 (≈ 15.5 µM) | 1.38 (≈ 3.4 µM) | 0.8 (≈ 1.97 µM) | 0.8 (≈ 1.97 µM) | 1.6 (≈ 3.95 µM) | 0.8 (≈ 1.97 µM) | 1.6 (≈ 3.95 µM) | 0.2 (≈ 0.493 µM) | 3.1 (≈ 7.65 µM) | 3.1 (≈ 7.65 µM) |  |
| CCNCC1CCN(c2c(F)cc3c(=O)c(C(=O)O)cn(CCF)c3c2F)C1 (stereo unspecified) | 0.4 (≈ 1.01 µM) | 0.1 (≈ 0.252 µM) | 0.1 (≈ 0.252 µM) | 7.5 (≈ 18.9 µM) | 0.23 (≈ 0.579 µM) | 0.1 (≈ 0.252 µM) | 0.4 (≈ 1.01 µM) | 0.1 (≈ 0.252 µM) | 0.1 (≈ 0.252 µM) | 0.8 (≈ 2.01 µM) | 0.2 (≈ 0.503 µM) | 1.6 (≈ 4.03 µM) | 0.2 (≈ 0.503 µM) |  |
| CNn1cc(C(=O)O)c(=O)c2cc(F)c(N3CCN(C)CC3)cc21 [AMIFLOXACIN] | 1.6 (≈ 4.79 µM) | 12.5 (≈ 37.4 µM) | 0.4 (≈ 1.2 µM) |  | 0.1 (≈ 0.299 µM) | 0.1 (≈ 0.299 µM) | 0.2 (≈ 0.598 µM) | 0.025 (≈ 0.0748 µM) | 12.5 (≈ 37.4 µM) | 0.2 (≈ 0.598 µM) | 3.1 (≈ 9.27 µM) | 0.8 (≈ 2.39 µM) |  |  |
| CCNCC1CCN(c2c(F)cc3c(=O)c(C(=O)O)cn(C)c3c2F)C1 (stereo unspecified) | 1.6 (≈ 4.38 µM) | 0.4 (≈ 1.09 µM) | 0.2 (≈ 0.547 µM) | 7.5 (≈ 20.5 µM) | 0.53 (≈ 1.45 µM) | 0.4 (≈ 1.09 µM) | 0.4 (≈ 1.09 µM) | 0.1 (≈ 0.274 µM) | 0.4 (≈ 1.09 µM) | 1.6 (≈ 4.38 µM) | 1.6 (≈ 4.38 µM) | 1.6 (≈ 4.38 µM) | 1.6 (≈ 4.38 µM) |  |
| CCNCC1CCN(c2c(F)cc3c(=O)c(C(=O)O)cn(C(C)C)c3c2F)C1 (stereo unspecified) | 0.4 (≈ 1.02 µM) | 0.8 (≈ 2.03 µM) | 0.2 (≈ 0.508 µM) | 28 (≈ 71.2 µM) | 1.05 (≈ 2.67 µM) | 0.8 (≈ 2.03 µM) | 0.8 (≈ 2.03 µM) | 0.2 (≈ 0.508 µM) | 0.2 (≈ 0.508 µM) | 6.3 (≈ 16 µM) | 1.6 (≈ 4.07 µM) | 12.5 (≈ 31.8 µM) | 1.6 (≈ 4.07 µM) |  |
| CCNCC1CCN(c2c(F)cc3c(=O)c(C(=O)O)cn(C4CC4C)c3c2F)C1 (stereo unspecified) | 0.8 (≈ 1.97 µM) | 0.8 (≈ 1.97 µM) | 0.2 (≈ 0.493 µM) | 13 (≈ 32.1 µM) | 1.59 (≈ 3.92 µM) | 0.8 (≈ 1.97 µM) | 1.6 (≈ 3.95 µM) | 0.8 (≈ 1.97 µM) | 0.8 (≈ 1.97 µM) | 6.3 (≈ 15.5 µM) | 0.4 (≈ 0.987 µM) | 6.3 (≈ 15.5 µM) | 1.6 (≈ 3.95 µM) |  |
| CCNCC1CCN(c2c(F)cc3c(=O)c(C(=O)O)cn(CC(F)(F)F)c3c2F)C1 (stereo unspecified) | 0.4 (≈ 0.923 µM) | 0.4 (≈ 0.923 µM) | 0.1 (≈ 0.231 µM) | 26 (≈ 60 µM) | 1.05 (≈ 2.42 µM) | 0.8 (≈ 1.85 µM) | 0.8 (≈ 1.85 µM) | 0.4 (≈ 0.923 µM) | 0.4 (≈ 0.923 µM) | 3.1 (≈ 7.15 µM) | 0.2 (≈ 0.461 µM) | 6.3 (≈ 14.5 µM) | 1.6 (≈ 3.69 µM) |  |
| CCNCC1CCN(c2c(F)cc3c(=O)c(C(=O)O)cn(C4CCCC4)c3c2F)C1 (stereo unspecified) | 0.4 (≈ 0.954 µM) | 0.2 (≈ 0.477 µM) | 0.1 (≈ 0.238 µM) | 28 (≈ 66.8 µM) | 3.6 (≈ 8.58 µM) | 3.1 (≈ 7.39 µM) | 3.1 (≈ 7.39 µM) | 0.8 (≈ 1.91 µM) | 0.4 (≈ 0.954 µM) | 12.5 (≈ 29.8 µM) | 0.4 (≈ 0.954 µM) | 12.5 (≈ 29.8 µM) | 6.3 (≈ 15 µM) |  |
| CCNCC1CCN(c2c(F)cc3c(=O)c(C(=O)O)cn(C4CCC4)c3c2F)C1 (stereo unspecified) | 0.1 (≈ 0.247 µM) | 0.1 (≈ 0.247 µM) | 0.05 (≈ 0.123 µM) | 26 (≈ 64.1 µM) | 0.4 (≈ 0.987 µM) | 0.2 (≈ 0.493 µM) | 0.4 (≈ 0.987 µM) | 0.1 (≈ 0.247 µM) | 0.2 (≈ 0.493 µM) | 3.1 (≈ 7.65 µM) | 0.2 (≈ 0.493 µM) | 3.1 (≈ 7.65 µM) | 0.4 (≈ 0.987 µM) |  |
